Measured values taken from article PMC11382152 (The Journal of Organic Chemistry, 2024).
≈ marks a conversion by molar mass, not a printed value.

Experiments:
Assay in all cases: MIC assay
Format in all cases: cell-based
[1] = tested on: Bacillus subtilis ATCC 6051; conditions: ATCC6051
In short: (§1)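 Test compounds were prepared as trifluoroacetate salts and assayed for MIC against a Gram-positive panel: B. subtilis, S. epidermidis, MSSA and MRSA. E. coli served as the Gram-negative negative-control organism. The natural parent peptide and vancomycin served as positive controls.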

[2] = tested on: Escherichia coli ATCC 10798; conditions: ATCC10798
In short: as §1

[3] = tested on: Staphylococcus epidermidis ATCC 14990; conditions: ATCC14990
In short: as §1

## CN[C@H](CC(C)C)C(=O)N[C@H]1C(=O)N[C@@H](CC(N)=O)C(=O)N[C@H]2C(=O)N[C@H]3C(=O)N[C@H](C(=O)N[C@H](C(=O)O)c4cc(O)cc(O)c4-c4cc3ccc4O)[C@H](O)c3ccc(c(Cl)c3)Oc3cc2cc(c3O[C@@H]2O[C@H](CO)[C@@H](O)[C@H](O)[C@H]2O[C@H]2C[C@](C)(N)[C@H](O)[C@H](C)O2)Oc2ccc(cc2Cl)[C@H]1O [vancomycin]
[1]
  MIC: 0.125 to 0.25 µg/mL (≈ 0.0863 to 0.173 µM)
[2]
  MIC: > 32 µg/mL
[3]
  MIC: 2 µg/mL (≈ 1.38 µM)
